Among the data in ChEMBL document CHEMBL1130011, “Chemical and biological studies on a series of novel (trans-(1R,2R)-, trans-(1S,2S)-, and cis-1,2-diaminocyclohexane)platinum(IV) carboxylate complexes” (J Med Chem, 1997) are T/C and Tumor growth delay values, retold here.

Type in all cases: functional, organism-based
Experiment [1] has as its system Mus musculus. Put plainly: Antitumor activity against L1210/0 leukemia cells in mice at the optimal dose of 50 mg/kg/injection (median survival time of [treated mice/control mice]). Put shortly:
(§1)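 Male B6D2F1 (C57BL/6 × DBA/2) mice were inoculated ip with 1 × 10^5 leukemia cells on day 0. Drug was given ip on days 1, 5 and 9, prepared in water or 0.9% NaCl and administered immediately, over a dose range of 0.5–200 mg/kg/injection. Animals were monitored daily. %T/C = median survival of treated × 100/median survival of controls. Cures were mice alive at day 60.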

Experiment [2] deals with Mus musculus. Put plainly: Antitumor activity against L1210/0 leukemia cells in mice at the optimal dose of 25 mg/kg/injection (median survival time of [treated mice/control mice]). The essentials: as §1
Experiment [3] relates to Mus musculus. The experiment is described as follows: Antitumor activity against L1210/cisplatin leukemia cells in mice at the optimal dose of 25 mg/kg/injection (median survival time of [treated mice/control mice]). Put shortly: as §1
For experiment [4], the system named is Mus musculus. The experiment is described as follows: Antitumor activity against L1210/cisplatin leukemia cells in mice at the optimal dose of 50 mg/kg/injection (median survival time of [treated mice/control mice]). The essentials:
as §1

Experiment [5] relates to Mus musculus. The experiment is described as follows: Antitumor activity against L1210/0 leukemia cells in mice at the optimal dose of 100 mg/kg/injection (median survival time of [treated mice/control mice]). The essentials:
as §1

Experiment [6] deals with Mus musculus. The experiment is described as follows: Antitumor activity against M5076 reticulosarcoma grown subcutaneously in mice at the optimal dose of 100 mg/kg/injection. The essentials: (§2)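 Male B6D2F1 (C57BL/6 × DBA/2) mice received 1 × 10^7 M5076 cells sc on day 0. Drug was given ip on days 5, 9, 13 and 17, prepared in water or 0.9% NaCl and given immediately, over a dose range of 0.5–200 mg/kg/injection. Animals were monitored daily. Results are expressed as %T/C (median survival ratio × 100) or as tumor growth delay.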

Experiment [7] relates to Mus musculus. The experiment is described as follows: Antitumor activity against L1210/0 leukemia cells in mice at the optimal dose of 200 mg/kg/injection (median survival time of [treated mice/control mice]). Put shortly:
as §1

The subject of experiment [8] is Mus musculus. Put plainly: Antitumor activity against L1210/0 leukemia cells in mice at the optimal dose of 75 mg/kg/injection (median survival time of [treated mice/control mice]). The essentials: as §1
In experiment [9] the test system is Mus musculus. The experiment is described as follows: Antitumor activity against L1210/cisplatin leukemia cells in mice at the optimal dose of 75 mg/kg/injection (median survival time of [treated mice/control mice]). The essentials: as §1
Experiment [10] relates to Mus musculus. The experiment is described as follows: Antitumor activity against L1210/0 leukemia cells in mice at the optimal dose of 5 mg/kg/injection (median survival time of [treated mice/control mice]). The essentials: as §1
For experiment [11], the system named is Mus musculus. Put plainly: Antitumor activity against L1210/cisplatin leukemia cells in mice at the optimal dose of 5 mg/kg/injection (median survival time of [treated mice/control mice]). Put shortly: as §1
For experiment [12], the system named is Mus musculus. Put plainly: Antitumor activity against M5076 reticulosarcoma grown subcutaneously in mice at the optimal dose of 5 mg/kg/injection. The essentials:
as §2

The subject of experiment [13] is Mus musculus. The experiment is described as follows: Antitumor activity against L1210/cisplatin leukemia cells in mice at the optimal dose of 100 mg/kg/injection (median survival time of [treated mice/control mice]). Put shortly:
as §1

Experiment [14] deals with Mus musculus. The experiment is described as follows: Antitumor activity against L1210/cisplatin leukemia cells in mice at the optimal dose of 200 mg/kg/injection (median survival time of [treated mice/control mice]). Put shortly:
as §1

Experiment [15] deals with Mus musculus. Put plainly: Antitumor activity against M5076 reticulosarcoma grown subcutaneously in mice at the optimal dose of 200 mg/kg/injection. Put shortly:
as §2

For “Platinum IV (trans-(1R,2R)-diaminecyclohexyl)-trans-(acetate)2 (oxalate)”, in the experiment with Mus musculus [1], the T/C is 171%. For the substance “Platinum IV (trans-(1R,2R)-diaminecyclohexyl)-trans-(trifluoroacetate)2 (acetate)4”, the T/C in the experiment on Mus musculus [2] was 218%; with Mus musculus [3] it was 148%. Turning to “Platinum IV (trans-(1R,2R)-diaminecyclohexyl)-trans-(trifluoroacetate)2 (oxalate)”, the T/C was over 700% with Mus musculus [1] and 176% in the experiment on Mus musculus [4]. Substance “Platinum IV (cis-1,2-diaminecyclohexyl)-trans-(acetate)2 (oxalate)” displayed a T/C in the experiment with Mus musculus [5] of 159%.

Turning to “Platinum IV (trans-(1R,2R)-diaminecyclohexyl)-trans-(acetate)2”, the T/C in the experiment with Mus musculus [5] was found to be 265%; with Mus musculus [4], 144%. In addition, the Tumor growth delay in the experiment with Mus musculus [6] stood at 19.5 days. Regarding “Platinum IV (cis-1,2-diaminecyclohexyl)-trans-(acetate)2 (1,1-cyclobutanedicarboxylate)”, the T/C in the experiment on Mus musculus [7] was determined as 112%. Same read-out and setting: next, “Platinum IV (cis-1,2-diaminecyclohexyl)-trans-(acetate)2 (malonate)”: 206%. On to CARBOPLATIN, for which the T/C is 147% in the experiment on Mus musculus [8] and 111% with Mus musculus [9]. As to CISPLATIN, the T/C in the experiment with Mus musculus [10] came out at 300%; with Mus musculus [11], 100%. Also, the Tumor growth delay in the experiment with Mus musculus [12] was 16.3 days.

The substance “Platinum IV (trans-(1R,2R)-diaminecyclohexyl) (acetate)4” returned a T/C in the experiment on Mus musculus [7] of 206%. Consider “Platinum IV (trans-(1R,2R)-diaminecyclohexyl)-trans-(trifluoroacetate)2 (1,1-cyclobutanedicarboxylate)”, for which the T/C in the experiment on Mus musculus [7] turned out to be 253%; with Mus musculus [13] it was 205%.

On to “Platinum IV (trans-(1S,2S)-diaminecyclohexyl)-trans-(acetate)2 (cyclobutanecarboxylate)2”, for which, in the experiment on Mus musculus [1], the T/C stood at 182%. Still for that read-out and setting: the figure for “Platinum IV (trans-(1S,2S)-diaminecyclohexyl)-trans-(acetate)2 (oxalate)” is 135%. Consider “Platinum IV (trans-(1R,2R)-diaminecyclohexyl)-trans-(acetate)2 (methylmalonate)”, for which the figures for the T/C in the experiment with Mus musculus [7] and with Mus musculus [14] were 147% and 93%, respectively. For the same substance, in the experiment with Mus musculus [15], the Tumor growth delay came out at 21.3 days. Consider [Pt(O2CCH3)4(dach)]dach, for which the T/C in the experiment with Mus musculus [7] is 182%. Same read-out and setting: next, “Platinum IV (trans-(1S,2S)-diaminecyclohexyl) (acetate)4”: 194%. For the substance “Platinum IV (trans-(1R,2R)-diaminecyclohexyl)-trans-(acetate)2 (1,1-cyclobutanedicarboxylate)”, the T/C came out at 112% in the experiment on Mus musculus [7] and 100% in the experiment on Mus musculus [14]. In the experiment on Mus musculus [15], this substance yielded a Tumor growth delay of 15.8 days. As for “Platinum IV (trans-(1R,2R)-diaminecyclohexyl)-trans-(acetate)2 (cyclobutanecarboxylate)2”, the T/C with Mus musculus [5] was 206%; in the experiment with Mus musculus [4] it was 157%.
